A short description of data set [1]: Inhibition of cholesterol biosynthesis in rat following 2 mg/kg p.o. administration. Format: functional. To be noted: route oral. The method in brief:
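Female rats (130 ± 20 g) kept on reversed lighting, dosed orally at 2 mg/kg in DMSO/HPMC (n = 2). Tritiated mevalonate (2.5 µCi) given 1 h later; killed after a further 1 h. Liver saponified in KOH/EtOH 80 °C 2 h, isohexane-extracted, analysed by HPLC. Percent inhibition of cholesterol biosynthesis versus controls, with sterol precursor profile for step selectivity.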

Data set [2] can be described thus: Effective dose (50%) required to inhibit cholesterol biosynthesis in rat after administration of a shallow oral dose. Format: functional. The method in brief:
(§1)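 Female rats (130 ± 20 g) on reversed lighting, given test compound orally across a dose range in DMSO/HPMC (n = 2). Tritiated mevalonate (2.5 µCi) 1 h post-dose; killed 1 h later. Liver saponified, isohexane-extracted, HPLC radio-profile of sterols. ED50 or ED80 for inhibition of cholesterol biosynthesis derived from dose-response.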

The nature of data set [3]: Effective dose (80%) required to inhibit cholesterol biosynthesis in rat after administration of a shallow oral dose. The data set is classed as functional. The gist of the method:
as §1

Data set [4] in a line: Compound was tested for its acid dissociation constant. Format: ADME.
The target in data set [5] is T1, Lanosterol synthase (Rattus norvegicus, UniProt P48450).
T1 sequence (P48450 whole entry): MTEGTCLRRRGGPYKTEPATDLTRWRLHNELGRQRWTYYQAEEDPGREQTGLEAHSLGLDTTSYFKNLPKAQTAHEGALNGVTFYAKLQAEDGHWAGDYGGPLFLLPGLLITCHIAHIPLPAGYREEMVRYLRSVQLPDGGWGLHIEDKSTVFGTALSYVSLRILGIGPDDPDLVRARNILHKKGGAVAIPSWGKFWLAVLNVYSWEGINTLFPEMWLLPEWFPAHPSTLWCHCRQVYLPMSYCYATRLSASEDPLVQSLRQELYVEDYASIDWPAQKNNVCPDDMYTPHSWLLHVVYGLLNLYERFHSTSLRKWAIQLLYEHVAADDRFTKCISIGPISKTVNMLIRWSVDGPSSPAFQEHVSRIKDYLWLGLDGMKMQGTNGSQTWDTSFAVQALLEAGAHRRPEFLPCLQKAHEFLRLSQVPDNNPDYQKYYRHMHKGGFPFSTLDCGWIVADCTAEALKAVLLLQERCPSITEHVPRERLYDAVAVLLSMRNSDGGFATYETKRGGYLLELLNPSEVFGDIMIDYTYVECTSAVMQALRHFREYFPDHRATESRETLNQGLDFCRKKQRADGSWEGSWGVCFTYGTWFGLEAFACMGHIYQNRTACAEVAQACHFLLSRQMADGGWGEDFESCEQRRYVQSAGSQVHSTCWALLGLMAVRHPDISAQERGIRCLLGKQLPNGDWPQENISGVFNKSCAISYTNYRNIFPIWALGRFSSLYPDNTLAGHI
The experiment in a line: In vitro inhibitory activity of the compound against rat microsomal 2,3-Oxidosqualene cyclase-Lanosterol synthase (OSC). The method in brief: (§2)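 Rat liver microsomes (15-20 mg/mL protein stock) diluted in 50 mM phosphate buffer pH 7.4 with Tween. Test compound at serial 10-fold dilutions (10^-5 M, 10^-6 M, etc.) preincubated with microsomes 10 min at 37 °C. Oxidosqualene substrate added, then 1 h incubation. Stopped with ethanolic KOH, saponified 80 °C 2 h, hexane-extracted. IC50 by curve fitting with tight-binding model. Human OSC run the same way.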

The nature of data set [6]: Effective dose (50%) required to inhibit cholesterol biosynthesis in rat after oral administration. The data set is classed as functional. The method in brief:
as §1

The target in data set [7] is T1, Lanosterol synthase. The data set is described as follows: (§3) In vitro inhibitory activity of the compound against rat microsomal 2,3-Oxidosqualene lanosterol cyclase (OSC). The method in brief:
as §2

Data set [8] concerns the target T2, Lanosterol synthase (Rattus norvegicus) (UniProt P48450).
T2 sequence (whole entry): T1 sequence (P48450 whole entry)
The experiment in a line: Compound was tested for percent inhibition of OSC at 1 uM concentration in rat. The method in brief: (§4)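 Rat liver microsomal OSC in phosphate-buffered Tween, pH 7.4, with test compound at 1 µM. Preincubation 10 min at 37 °C, then oxidosqualene added for 1 h. Stopped with ethanolic KOH at 80 °C for 2 h, hexane-extracted. Percent inhibition, n = 2.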

Data set [9] addresses T3, Lanosterol synthase (Homo sapiens, UniProt P48449).
T3 sequence (P48449 whole entry): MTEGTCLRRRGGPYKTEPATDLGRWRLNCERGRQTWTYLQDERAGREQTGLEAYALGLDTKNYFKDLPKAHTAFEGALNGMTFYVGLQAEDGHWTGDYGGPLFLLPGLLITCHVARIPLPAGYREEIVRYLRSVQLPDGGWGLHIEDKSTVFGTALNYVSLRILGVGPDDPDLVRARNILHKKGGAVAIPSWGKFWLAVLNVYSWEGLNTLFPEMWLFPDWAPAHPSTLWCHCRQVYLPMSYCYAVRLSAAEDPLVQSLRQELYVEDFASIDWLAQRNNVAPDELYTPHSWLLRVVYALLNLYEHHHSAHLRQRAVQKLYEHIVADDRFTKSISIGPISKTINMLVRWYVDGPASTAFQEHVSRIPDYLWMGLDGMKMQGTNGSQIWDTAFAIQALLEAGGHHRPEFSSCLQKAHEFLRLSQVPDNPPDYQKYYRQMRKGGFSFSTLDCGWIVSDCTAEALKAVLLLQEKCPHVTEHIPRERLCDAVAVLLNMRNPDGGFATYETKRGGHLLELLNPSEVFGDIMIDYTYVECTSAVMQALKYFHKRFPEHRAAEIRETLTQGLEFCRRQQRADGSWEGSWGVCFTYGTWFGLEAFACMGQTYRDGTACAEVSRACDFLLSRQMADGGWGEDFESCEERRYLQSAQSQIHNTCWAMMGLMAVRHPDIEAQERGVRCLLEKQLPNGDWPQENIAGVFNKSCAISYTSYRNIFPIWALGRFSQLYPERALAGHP
The experiment in a line: Compound was tested for its inhibition against human OSC enzyme. The gist of the method: as §2

Data set [10] is described as follows: Effective dose (80%) required to inhibit cholesterol biosynthesis in rat after oral administration. The data set is classed as functional. The gist of the method:
as §1

For data set [11], the target named is T2, Lanosterol synthase (Rattus norvegicus). Described as §3. To be noted: concentration not given here. The gist of the method:
as §2

Data set [12] deals with T1, Lanosterol synthase. The data set is described as follows: Compound was tested for its inhibition against rat OSC enzyme. The gist of the method: as §2
Data set [13] addresses T2, Lanosterol synthase (Rattus norvegicus). The experiment in a line: In vitro percent inhibitory activity of the compound against rat microsomal OSC enzyme at 1 uM concentration. The gist of the method: as §4
The target is the same in data set [14]. The data set is described as follows: In vitro percent inhibitory activity against rat microsomal OSC enzyme at 1 uM concentration. The method in brief: as §4

Molecules are shown by their SMILES. Bounds are passed on as bounds.

For `N#Cc1ccc(S(=O)(=O)N2CCN(C(=O)C3CCN(c4ccncc4)CC3)CC2)cc1`, 2 mg/kg produced 12% inhibition in vivo in [1].
As for `O=C(C1CCN(c2ccncc2)CC1)N1CCN(S(=O)(=O)c2ccc(I)cc2)CC1`, testing at 2 mg/kg in data set [1] gave an inhibition in vivo of 52%. It took a dose of 2 mg/kg to reach the 50% effect level in data set [2] (ED50). Also, the ED80 in [3] was less than 20 mg/kg. In data set [4], this compound showed a pKa of 9.2. Further, the 50% inhibitory concentration (IC50) on Lanosterol synthase [5] is 82 nM.
Consider `O=C(c1ccc(Cl)cc1)c1ccc(OC2CN3CCC2CC3)cc1` (centres undefined), for which the pKa in data set [4] worked out at 9.1. Also, the ED50 in data set [6] worked out at 2 mg/kg.
Regarding `O=C(C1CCN(c2ccncc2)CC1)N1CCN(S(=O)(=O)c2ccc(Br)cc2)CC1`, the half-maximal inhibitory concentration (IC50) against Lanosterol synthase [7] came out at 228 nM; on Lanosterol synthase [9], 161 nM. At 2 mg/kg the inhibition in vivo in data set [1] was 69%. In data set [8], this compound returned an inhibition of 100%. In data set [4], this compound showed a pKa of 9.2. Also, in data set [6], it took a dose of 2 mg/kg to reach the 50% effect level (ED50). Further, the ED80 in data set [10] was greater than 2 mg/kg.
Take `O=C(c1ccc(Br)cc1)N1CCN(C(=O)C2CCN(c3ccncc3)CC2)CC1`: testing at 2 mg/kg in data set [1] gave an inhibition in vivo of 28%. The compound also gave an inhibition in [11] of 96%.
Turning to `O=C(C1CCN(c2ccncc2)CC1)N1CCN(Cc2ccc(Br)cc2)CC1`, the inhibition in vivo at 2 mg/kg in data set [1] is 48%. The compound also gave an inhibition in data set [11] of 100%. The same compound showed an ED50 in data set [6] of 1.8 mg/kg.
As for `O=C(C1CCN(c2ccncc2)CC1)N1CCN(S(=O)(=O)c2ccc(F)cc2F)CC1`, the inhibition in vivo at 2 mg/kg in data set [1] stood at 10%.
Regarding `Cc1nccc(N2CCC(C(=O)N3CCN(S(=O)(=O)c4ccc(Br)cc4)CC3)CC2)n1`, the half-inhibitory concentration (IC50) turned out to be 398 nM against Lanosterol synthase [12] and 112 nM on Lanosterol synthase [9]. Testing at 2 mg/kg in data set [1] gave an inhibition in vivo of 83%. In addition, the inhibition in data set [13] was found to be 76%. Further, in [4], the pKa worked out at 7.2. It took a dose of 0.3 mg/kg to reach the 50% effect level in [6] (ED50). Further, the ED80 in data set [10] is 1.2 mg/kg.
In data set [1], `COc1ccc(S(=O)(=O)N2CCN(C(=O)C3CCN(c4ccncc4)CC3)CC2)cc1` yielded an inhibition in vivo at 2 mg/kg of 38%.
On the same count and under the same terms, under `Cc1ccc(S(=O)(=O)N2CCN(C(=O)C3CCN(c4ccncc4)CC3)CC2)cc1` stands 66%.
In turn, `O=C(C1CCN(c2ccncc2)CC1)N1CCN(S(=O)(=O)c2cccc(Br)c2)CC1` gave an inhibition in vivo at 2 mg/kg in data set [1] of 43%.
Still for that read-out and setting: under `O=C(C1CCN(c2ccncc2)CC1)N1CCN(S(=O)(=O)c2cccc(C(F)(F)F)c2)CC1` stands 7%.
For `Cc1nsc(N2CCC(C(=O)N3CCN(S(=O)(=O)c4ccc(Br)cc4)CC3)CC2)n1`, the inhibition in vivo at 2 mg/kg in data set [1] is 9%. In [13], this compound gave an inhibition of 3%.
With `O=C(C1CCN(c2ccncc2)CC1)N1CCN(S(=O)(=O)c2cccc(F)c2)CC1`, 2 mg/kg produced 52% inhibition in vivo in data set [1].
In [1], `O=C(C1CCN(C2=NCCO2)CC1)N1CCN(S(=O)(=O)c2ccc(Br)cc2)CC1` gave an inhibition in vivo at 2 mg/kg of 82%. For the same compound, in data set [11], the inhibition came out at 87%.
`O=C(C1CCN(C2=NCCS2)CC1)N1CCN(S(=O)(=O)c2ccc(Br)cc2)CC1`: the inhibition in vivo at 2 mg/kg in [1] amounted to 81%. This compound gave an inhibition in data set [13] of 100%.
Regarding `O=C(C1CCN(c2ccncc2)CC1)N1CCN(S(=O)(=O)c2ccc(F)cc2)CC1`, the inhibition in vivo at 2 mg/kg in [1] was 46%.
`O=C(c1ccc(C(F)(F)F)cc1)N1CCC(=Cc2ccc(C3=NCCO3)cc2)CC1` returned an IC50 at Lanosterol synthase [7] of 90 nM. In data set [1], this compound had an inhibition in vivo at 2 mg/kg of 93%. In data set [4], this compound showed a pKa of 4.7. The compound also registered an ED50 in data set [6] of 0.4 mg/kg. In addition, the ED80 in [10] was found to be 1 mg/kg.
In the case of `O=C(C1CCN(c2ccncn2)CC1)N1CCN(S(=O)(=O)c2ccc(Br)cc2)CC1`, the 50% inhibitory concentration (IC50) at Lanosterol synthase [12] was 116 nM; against Lanosterol synthase [9] it was 37 nM. The inhibition in vivo at 2 mg/kg in data set [1] is 81%. The compound further had an inhibition in data set [13] of 100%. The compound also had a pKa in data set [4] of 6.1. In data set [6], the median effective dose (ED50) is 0.5 mg/kg. For the same compound, the ED80 in data set [10] amounted to 1.4 mg/kg.
`O=C(C1CCN(c2ccncc2)CC1)N1CCN(S(=O)(=O)c2ccccc2)CC1`: the IC50 against Lanosterol synthase [7] worked out at 326 nM; against Lanosterol synthase [9], 143 nM. In [1], the inhibition in vivo at 2 mg/kg turned out to be 53%.
Turning to `O=C(C1CCN(c2ncccn2)CC1)N1CCN(S(=O)(=O)c2ccc(Br)cc2)CC1`, the inhibition in vivo at 2 mg/kg in data set [1] was determined as 23%. The same compound returned an inhibition in data set [14] of 8%.
Take `O=C(C1CCN(c2ccnnc2)CC1)N1CCN(S(=O)(=O)c2ccc(Br)cc2)CC1`: the inhibition in vivo at 2 mg/kg in data set [1] was 54%.
Compound `CCC(C)(C)C(=O)O[C@H]1C[C@@H](C)C=C2C=C[C@H](C)[C@H](CC[C@@H]3C[C@@H](O)CC(=O)O3)[C@H]21` [SIMVASTATIN] showed an ED80 in data set [10] of 1.2 mg/kg.

The record behind these values is ChEMBL document CHEMBL1133564, “A novel series of 4-piperidinopyridine and 4-piperidinopyrimidine inhibitors of 2,3-oxidosqualene cyclase-lanosterol synthase” (J Med Chem, 2000).
